# IMP-1 inh = blocks Pseudomonas aeruginosa IMP-1 metallo-beta-lactamase. 0.45% of 290,000 active. purified IMP-1, nitrocefin hydrolysis, epi-absorbance fluorescence. inhibition, % at 5.6 µM;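 active = inhibition above the mean plus 3 SD of all compounds in the same screening run, cut at about 4.5% in these data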;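 note: 0% = IMP-1 with DMSO and 100% = DMSO wells lacking enzyme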
#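 Material – recombinant IMP-1 enzyme, purified · Amount – IMP-1 0.2 nM before substrate addition · Medium – HEPES buffer pH 7.1 with ZnSO4 and Brij 35 · Timing – 25 °C, 15 min preincubation, 25 min reaction · Measured by – plate fluorescence quenching by hydrolysis product, ex 480/em 530 nm · Read-out – percent enzyme inhibition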
# TRPN1 ag = agonists of zebrafish TRPN1 channel; AID 1424; HEK293 zebrafish TRPN1-YFP, Fluo-8 calcium fluorescence; 100% = response to 87 µM carbachol; activation, % at 3 µM; 0.18% of 220,000 active;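 active = activation above its plate's cutoff, the mean activation of test wells on that plate plus 3 SD, cut at about 19% in these data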;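 note: 0% = DMSO alone and 100% = 87 µM carbachol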
#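 Material: zebrafish TRPN1-YFP in HEK293 cells. Doses: one dose of 3 µM, 0.3% DMSO. Incubation: dye 1 h 37 °C plus 30 min RT. Measured by: intracellular calcium fluorescence with Fluo-8.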
# TRPML3 agonist = human mucolipin-3 channel agonism. 0.29% of 220,000 active. AID 1448. Q8TDD5. activation, % at 3 µM. HEK293 TRPML3-YFP, Fluo-8 calcium fluorescence; 100% = the carbachol control signal;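 active = activation above its plate's cutoff, the mean activation of the plate's test wells plus 3 SD, cut at about 12% in these data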;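 note: 0% = DMSO only wells and 100% = carbachol wells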
# Target sequence (Q8TDD5 whole entry, looked up): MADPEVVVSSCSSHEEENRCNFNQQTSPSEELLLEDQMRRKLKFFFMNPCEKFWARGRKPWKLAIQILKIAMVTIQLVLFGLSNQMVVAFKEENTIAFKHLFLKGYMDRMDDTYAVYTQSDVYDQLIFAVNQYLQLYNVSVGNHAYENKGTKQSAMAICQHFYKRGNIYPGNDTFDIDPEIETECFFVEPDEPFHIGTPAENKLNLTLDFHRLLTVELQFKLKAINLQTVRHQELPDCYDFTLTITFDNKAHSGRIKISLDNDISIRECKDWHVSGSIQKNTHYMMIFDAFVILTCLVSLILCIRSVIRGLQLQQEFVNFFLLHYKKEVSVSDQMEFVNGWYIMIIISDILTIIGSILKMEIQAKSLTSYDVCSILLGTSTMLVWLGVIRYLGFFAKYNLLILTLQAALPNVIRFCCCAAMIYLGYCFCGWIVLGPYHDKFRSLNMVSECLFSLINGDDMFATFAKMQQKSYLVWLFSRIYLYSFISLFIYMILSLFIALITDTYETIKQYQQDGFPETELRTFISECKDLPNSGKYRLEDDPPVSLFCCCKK
#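 Material: TRPML3-YFP stable HEK293 cells | Dosing: One concentration, 3 µM nominal, 0.3% DMSO | Timing: 125 s total fluorescence read per well | Technique: Fluo-8 calcium dye fluorescence, ex 470-495, em 515-575 nm | Measure: Percent activation from peak-to-basal fluorescence ratio, scaled between DMSO and carbachol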
# VIM-2 inh = blocks Pseudomonas aeruginosa VIM-2 metallo-beta-lactamase | inhibition, % at 5.6 µM | purified VIM-2, nitrocefin hydrolysis, epi-absorbance fluorescence | 0.89% of 290,000 active;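 active = inhibition above the mean of all tested compounds plus 3 SD, cutoff set per screening run, cut at about 7.5% in these data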;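 note: red hydrolysis product quenches plate fluorescence so inhibitors raise well fluorescence; 0% = enzyme with DMSO and 100% = DMSO without enzyme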
# CRFR2-BP antag = CRF-BP/CRF-R2 complex antagonism. inhibition, % at 11.8 µM. 0.59% of 350,000 active. HEK293 CRF-R2/CRF-BP, CRF-induced calcium fluorescence;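 active = inhibition of the ligand-induced calcium signal above about 50% at the single tested concentration, limit read from the data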
# CRFBP-R2 agonist = CRF-BP/CRF-R2 complex agonism | HEK293 CRF-R2/CRF-BP, calcium dye fluorescence (FLIPR); percent of saturating CRF peptide response | activation, % at 13.2 µM | 0.46% of 350,000 active;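 active = activation of at least 50%, plus an integration ratio under a set limit after plate pattern correction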;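 note: plate controls were neutral control wells without compound for no effect and CRF at EC100 for full effect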
# Active calls of the source: *; . = no result shown. A selection: hits, their analogues and other compounds. The true share with any hit is near 2.1%.
SMILES,IMP-1 inh,TRPN1 ag,TRPML3 agonist,VIM-2 inh,CRFR2-BP antag,CRFBP-R2 agonist
CC[C@H](C)[C@@H]1NC(=O)c2cc([N+](=O)[O-])cc(I)c2NCC[C@@H](C(N)=O)NC(=O)[C@H](CCCN=C(N)N)NC1=O,-3.4,-1.1,0.2,-2.2,-2.0,-0.9
CCOC(=O)CNC(=O)CSc1nc(Cc2cccs2)nc2ccccc12,-2.5,-0.3,0.0,-2.5,5.7,-0.1
O=C(Nc1ccccc1C(F)(F)F)c1ncn[nH]1,-4.0,0.1,0.6,-5.3,2.6,-0.4
COc1ccccc1OCc1nnc(SCC(=O)Nc2nnc(C3CC3)s2)n1C,-1.6,.,.,-0.7,2.2,-1.6
COc1ccc(Oc2nnnn2-c2ccccc2)cc1,3.3,0.7,0.6,-3.4,-2.3,-4.4
CCOC(=O)c1cc(-c2ccc(N3CCOCC3)cc2)nn1-c1ccccc1C(=O)O,22.5*,0.8,0.5,0.9,12.9,-2.4
O=C(NCC(c1ccco1)N1CCOCC1)C1CCCCC1 (centres undefined),.,.,.,.,-9.0,-1.0
O=C(COC(=O)c1cnccn1)c1ccc(C2CCCCC2)cc1,-2.6,.,.,-2.4,-11.3,0.2
Oc1ccccc1OCCOc1ccccc1OCCOc1ccccc1O,-2.2,0.6,0.7,-0.4,-8.0,-1.4
COc1ccc(-c2cc(C(F)(F)F)c3c(n2)sc2c(O)cc(=O)[nH]c23)c(OC)c1,-3.0,2.8,1.6,-0.9,-126.3,79.8*
Cc1ccc(-n2cccn2)c(CN2CCC(CO)(CCc3ccccc3)CC2)c1,-0.3,-0.3,1.1,-2.5,-8.5,-0.7
CCOc1cc(/C=N/NC(=O)c2ccccc2OCc2ccc(F)cc2)ccc1O,.,.,.,.,55.7*,-0.8
N#C/C(=C1\CCCN1)c1nc2ccccc2c(=O)[nH]1,-0.6,0.6,0.4,0.7,67.7*,-2.4
CCOC(=O)N1CCc2c(sc(NC(=O)c3ccc(S(=O)(=O)N4CCCC4)cc3)c2C#N)C1,1.2,0.3,0.4,-0.6,-0.4,2.3
COc1ccc(CC(=O)Nc2ccc(C(C)=O)cc2)cc1,8.0*,-0.7,-0.7,1.9,-2.1,0.1
CCOC(=O)c1ccc(NC(=O)CN2C(=O)CSC2=O)cc1,0.6,0.3,0.6,-1.3,102.2*,-0.5
COc1cc(/C=C/C(=O)OCC(=O)N(CC(C)C)c2c(N)n(Cc3ccccc3)c(=O)[nH]c2=O)ccc1O,.,.,.,.,-41.3,119.6*
COc1ccc2nc(C)cc(N/N=C/c3ccc(F)cc3)c2c1,-4.3,.,.,8.6*,-8.6,-0.8
CCCCC(=O)N/N=C/c1ccc(-c2ccc([N+](=O)[O-])cc2)o1,1.1,1.9,0.2,-2.4,-17.2,14.3
NC(=O)C1CCN(C2=C(NS(=O)(=O)c3ccccc3)C(=O)c3ccccc3C2=O)CC1,0.2,0.5,1.3,8.8*,5.5,3.2
CC(=O)N[C@H]1C[C@@H]1c1ccccc1,-7.0,2.5,-0.5,-2.1,60.8*,-1.7
CCCS(=O)(=O)N1CCC(C(=O)NCCCOC(C)C)CC1,-2.3,-0.7,0.0,-4.5,59.7*,2.5
CC(C)C1Cc2c(sc(NC(=S)NC(=O)c3ccccc3)c2C#N)CO1 (centres undefined),-2.8,-0.6,1.2,-2.5,-48.7,1.4
O=C(NCCCN1CCOCC1)c1ccc(Cl)cc1Cl,-2.4,.,.,-2.9,10.1,0.5
CCOc1cc(/C=C/c2cccc[n+]2C)ccc1O,-3.1,.,.,0.6,-51.8,59.3*
SMILES,IMP-1 inh,TRPN1 ag,TRPML3 agonist,VIM-2 inh,CRFR2-BP antag,CRFBP-R2 agonist
CCOc1ccccc1C(=O)NCC(=O)NCCSc1ccc(Br)cc1,.,.,.,.,0.2,1.0
Cc1ccc(NC(=S)NC(=O)c2ccc(-c3ccc(Cl)cc3)o2)c(O)c1,-3.4,-0.7,0.1,-2.4,-9.7,-0.2
O=C(O)c1ccc(S(=O)(=O)N2CCCC2)cc1,-2.6,.,.,-2.3,18.2,0.1
CCCn1c2ccccc2c2cnn(CC(=O)N3CCN(C4CCCCC4)CC3)c(=O)c21,0.9,.,.,7.8*,-32.1,0.5
CC1(C(=O)OCC(=O)NC(=O)c2ccccc2)CC1(Cl)Cl (centres undefined),.,.,.,.,-28.9,3.8
COC(=O)c1ccc2nc(C)cc(Nc3ccc(N(C)C)cc3)c2c1,-5.0,-0.3,-0.1,8.3*,0.1,-0.8
CCNc1nc(NC(C)(C)C)nc(N2CCCCC2)n1,0.7,1.3,1.0,2.0,-28.7,-0.5
Cc1ccc(N(CC(=O)NCc2ccc(F)cc2)S(=O)(=O)c2c(C)n[nH]c2C)cc1,-2.1,.,.,-2.0,4.4,6.9
O=C1c2cccc3cccc(c23)C(=O)N1c1ccc2ncccc2c1,9.3*,-0.8,0.9,0.6,4.7,-1.6
CCOC(=O)c1nnn(-c2nonc2N)c1CN(CC)CC,-3.3,0.5,0.7,-2.8,-20.0,2.8
c1coc(CN(Cc2ccco2)c2ncnc3c2oc2ccccc23)c1,4.7*,-1.4,-1.2,0.1,-6.2,-0.9
Cc1ccc2c(CSc3nnc(N)s3)cc(=O)oc2c1,-3.3,-0.2,0.1,-1.8,6.5,-1.0
Cc1cccc(-c2noc(C(C)NC(=O)c3ccco3)n2)c1 (centres undefined),-0.8,.,.,1.1,107.8*,1.2
Cc1ccccc1N1C(=O)c2cccc3c(N(C)CCO)ccc(c23)C1=O,1.4,25.8*,17.9*,1.6,-152.5,158.9*
CN[C@@H](CO)C(=O)NC[C@H]1O[C@@H](n2cc(C)c(=O)[nH]c2=O)C[C@@H]1O,.,.,.,.,18.3,7.0
CCOc1ccccc1N(CC(=O)N1CCOCC1)S(=O)(=O)c1ccc(SC)cc1,-5.1,57.5*,198.5*,-1.0,-28.1,109.1*
O=C(CNC(=O)OCc1ccccc1)Nc1ccc(F)cc1,.,.,.,.,-3.0,0.2
O=C(O)c1ccccc1C(=O)NCc1c(Cl)cccc1Sc1ccc(Cl)cc1,-1.4,.,.,1.4,8.9,8.2
O=C(N/N=C/c1cc(Cl)cc([N+](=O)[O-])c1O)NC12CC3CC(CC(C3)C1)C2,-1.9,-0.7,0.5,-0.6,53.5*,-3.4
Cc1ccc(NC(=O)CCSc2nnc(C)o2)cc1,-4.6,.,.,-2.7,-7.7,-0.1
